# Assay results reported in ChEMBL document CHEMBL4406919, “Structure-Based Design of Selective, Covalent G Protein-Coupled Receptor Kinase 5 Inhibitors” (ACS Med Chem Lett, 2019).
# What was measured:
# [1] = target: T1, Beta-adrenergic receptor kinase 1 (Bos taurus, UniProt P21146); assay: Inhibition of bovine GRK2 using tubulin as substrate measured after 4 hrs by [gamma-32P]-ATP assay
# T1 sequence (P21146 whole entry): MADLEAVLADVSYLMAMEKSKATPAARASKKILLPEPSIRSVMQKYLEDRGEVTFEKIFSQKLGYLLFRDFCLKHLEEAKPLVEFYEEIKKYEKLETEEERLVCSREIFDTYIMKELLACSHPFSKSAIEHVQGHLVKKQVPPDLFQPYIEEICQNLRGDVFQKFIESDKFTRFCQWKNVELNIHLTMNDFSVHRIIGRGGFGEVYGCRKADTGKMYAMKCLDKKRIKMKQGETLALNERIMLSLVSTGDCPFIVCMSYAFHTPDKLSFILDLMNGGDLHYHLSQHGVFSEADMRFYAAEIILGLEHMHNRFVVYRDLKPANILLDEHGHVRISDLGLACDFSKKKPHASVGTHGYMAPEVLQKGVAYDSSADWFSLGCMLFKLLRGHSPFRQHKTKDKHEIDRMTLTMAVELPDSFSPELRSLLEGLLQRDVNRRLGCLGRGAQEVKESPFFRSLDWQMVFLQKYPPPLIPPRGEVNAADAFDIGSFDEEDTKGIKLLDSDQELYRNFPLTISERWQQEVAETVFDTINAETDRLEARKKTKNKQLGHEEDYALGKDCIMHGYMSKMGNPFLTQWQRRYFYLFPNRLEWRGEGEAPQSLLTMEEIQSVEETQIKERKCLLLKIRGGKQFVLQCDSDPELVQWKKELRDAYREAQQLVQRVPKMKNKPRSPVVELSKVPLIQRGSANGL
# Summary of the method: (§1)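 Radiometric kinase assay using tubulin as phosphoacceptor and [γ-32P]ATP. Inhibitor was preincubated with the kinase for the stated time (here 4 h) before the reaction. IC50 came from dose–response curves. Most runs were three independent experiments in duplicate; some GRK5/GRK6 4 h runs were done twice in duplicate.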
# [2] = Inhibition of bovine GRK6 using tubulin as substrate measured after 4 hrs by [gamma-32P]-ATP assay; design: species or system Bos taurus; summary of the method: as §1
# [3] = target: T2, G protein-coupled receptor kinase 5 (Homo sapiens, UniProt P34947); assay: Displacement of BODIPY TR-ADP from GRK5 (unknown origin) preincubated for 10 mins followed by compound addition and measured after 10 to 15 mins by fluorescence polarization displacement assay
# T2 sequence (P34947 whole entry, the tested form may be a part): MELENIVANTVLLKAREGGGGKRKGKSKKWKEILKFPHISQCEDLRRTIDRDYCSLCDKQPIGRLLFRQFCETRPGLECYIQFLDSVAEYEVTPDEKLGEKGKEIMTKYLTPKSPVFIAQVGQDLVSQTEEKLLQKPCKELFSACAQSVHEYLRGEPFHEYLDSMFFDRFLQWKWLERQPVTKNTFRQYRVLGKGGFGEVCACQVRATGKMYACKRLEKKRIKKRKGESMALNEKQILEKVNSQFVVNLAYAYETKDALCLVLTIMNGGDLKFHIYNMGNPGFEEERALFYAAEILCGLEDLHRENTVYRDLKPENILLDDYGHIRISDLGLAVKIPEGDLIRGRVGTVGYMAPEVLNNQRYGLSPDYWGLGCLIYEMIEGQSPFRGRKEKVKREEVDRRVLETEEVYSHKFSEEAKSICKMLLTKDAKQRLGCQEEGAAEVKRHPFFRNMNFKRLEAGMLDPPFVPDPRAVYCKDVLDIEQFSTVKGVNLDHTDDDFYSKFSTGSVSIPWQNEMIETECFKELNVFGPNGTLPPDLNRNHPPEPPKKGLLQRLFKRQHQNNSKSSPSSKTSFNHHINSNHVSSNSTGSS
# Rhodopsin kinase GRK1 [4] = target: T3, Rhodopsin kinase GRK1 (Bos taurus, UniProt P28327); assay: Displacement of BODIPY TR-ADP from bovine GRK1 (1 to 535 residues) preincubated for 10 mins followed by compound addition and measured after 10 to 15 mins by fluorescence polarization displacement assay
# T3 sequence (P28327 whole entry): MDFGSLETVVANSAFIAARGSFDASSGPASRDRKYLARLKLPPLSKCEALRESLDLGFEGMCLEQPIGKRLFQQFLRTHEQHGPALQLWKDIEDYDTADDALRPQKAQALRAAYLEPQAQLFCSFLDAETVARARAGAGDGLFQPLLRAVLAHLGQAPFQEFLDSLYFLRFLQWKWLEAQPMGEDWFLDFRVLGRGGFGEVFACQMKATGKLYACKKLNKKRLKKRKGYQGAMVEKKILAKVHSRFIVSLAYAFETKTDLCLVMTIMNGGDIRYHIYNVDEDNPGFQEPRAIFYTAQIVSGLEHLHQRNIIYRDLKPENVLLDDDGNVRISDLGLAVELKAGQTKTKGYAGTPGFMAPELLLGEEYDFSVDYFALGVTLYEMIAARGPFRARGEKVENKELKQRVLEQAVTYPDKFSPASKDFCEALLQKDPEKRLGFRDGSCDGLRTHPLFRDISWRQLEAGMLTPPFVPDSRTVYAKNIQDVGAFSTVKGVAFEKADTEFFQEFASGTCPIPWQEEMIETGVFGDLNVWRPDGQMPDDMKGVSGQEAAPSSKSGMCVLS
# [5] = Selectivity index, ratio of IC50 for bovine GRK2 to IC50 for human GRK5
# Summary of the method: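 Selectivity is the GRK2 IC50 divided by the GRK5 IC50. Both values come from the tubulin/[γ-32P]ATP radiometric assay. The GRK5 value used is from the longest inhibitor preincubation tested.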
# [6] = target: T2, G protein-coupled receptor kinase 5; assay: Inhibition of human GRK5 using tubulin as substrate measured after 4 hrs by [gamma-32P]-ATP assay
# Rhodopsin kinase GRK1 [7] = target: T3, Rhodopsin kinase GRK1; assay: Inhibition of bovine GRK1 using tubulin as substrate measured after 4 hrs by [gamma-32P]-ATP assay; summary of the method: as §1
# [8] = target: G protein-coupled receptor kinase 5 (Bos taurus, UniProt P43249, C474S); assay: Inhibition of bovine GRK5 C474S mutant using tubulin as substrate measured after 4 hrs by [gamma-32P]-ATP assay
# G protein-coupled receptor kinase 5 (Bos taurus, UniProt P43249, C474S), sequence (P43249 whole entry C474S): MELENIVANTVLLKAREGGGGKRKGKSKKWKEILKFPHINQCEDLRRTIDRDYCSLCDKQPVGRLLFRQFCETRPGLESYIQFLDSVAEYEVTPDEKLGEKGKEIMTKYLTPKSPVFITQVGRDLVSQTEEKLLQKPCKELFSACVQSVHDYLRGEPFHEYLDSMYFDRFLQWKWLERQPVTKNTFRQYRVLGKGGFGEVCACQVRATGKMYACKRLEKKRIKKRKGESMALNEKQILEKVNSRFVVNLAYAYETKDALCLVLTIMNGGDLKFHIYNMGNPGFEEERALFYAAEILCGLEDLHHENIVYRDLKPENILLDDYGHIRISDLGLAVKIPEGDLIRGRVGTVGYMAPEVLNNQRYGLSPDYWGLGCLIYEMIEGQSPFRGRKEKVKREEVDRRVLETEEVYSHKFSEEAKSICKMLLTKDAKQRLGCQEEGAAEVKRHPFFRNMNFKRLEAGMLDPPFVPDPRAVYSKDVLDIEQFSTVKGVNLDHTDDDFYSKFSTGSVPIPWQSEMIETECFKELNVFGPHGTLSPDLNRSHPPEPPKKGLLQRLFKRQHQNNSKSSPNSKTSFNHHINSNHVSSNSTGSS
Structure (SMILES),IC50 [1] [µM],IC50 [2] [µM],further results
C=CC(=O)NCc1ccc(Nc2nc(Nc3ccccc3C(=O)NC)c3cc[nH]c3n2)c(OC)c1,> 100,> 100,–
CCC(=O)Nc1ccc(OC)c(Nc2nc(Nc3ccccc3C(N)=O)c3cc[nH]c3n2)c1,–,> 100,–
CNC(=O)c1ccccc1Nc1nc(Nc2ccc(CNC(=O)/C=C/CN(C)C)cc2OC)nc2[nH]ccc12,> 100,> 100,–
CCCN1CCC(c2ccc(Nc3nc(Nc4cc(F)ccc4C(N)=O)c4cc[nH]c4n3)c(OC)c2)CC1 [GSK-1326255A],–,–,IC50 [3]: 2.5 µM; IC50 (Rhodopsin kinase GRK1 [4]): > 100 µM
CNC(=O)c1ccccc1Nc1nc(Nc2cc(CNC(=O)/C=C/CN(C)C)ccc2OC)nc2[nH]ccc12,2.1,2.6,Ratio IC50 [5]: 0.4; IC50 [6]: 4.8 µM
C=CS(=O)(=O)NCc1ccc(Nc2nc(Nc3ccccc3C(=O)NC)c3cc[nH]c3n2)c(OC)c1,> 100,7.7,–
COc1ccc(NC(=O)/C=C/CN(C)C)cc1Nc1nc(Nc2ccccc2C(N)=O)c2cc[nH]c2n1,2.7,–,IC50 (Rhodopsin kinase GRK1 [7]): 2.1 µM
CCC(=O)NCc1ccc(Nc2nc(Nc3ccccc3C(=O)NC)c3cc[nH]c3n2)c(OC)c1,> 100,> 100,IC50 [8]: 100 µM; IC50 [6]: > 100 µM
CCC(=O)NCc1ccc(OC)c(Nc2nc(Nc3ccccc3C(=O)NC)c3cc[nH]c3n2)c1,2.9,> 100,Ratio IC50 [5]: < 0.01; IC50 [6]: > 100 µM
C=CC(=O)NCc1ccc(OC)c(Nc2nc(Nc3ccccc3C(=O)NC)c3cc[nH]c3n2)c1,3.2,18,–
CC#CC(=O)NCc1ccc(OC)c(Nc2nc(Nc3ccccc3C(=O)NC)c3cc[nH]c3n2)c1,> 100,> 100,IC50 [6]: > 100 µM
C=CS(=O)(=O)NCc1ccc(OC)c(Nc2nc(Nc3ccccc3C(=O)NC)c3cc[nH]c3n2)c1,> 100,2.5,Ratio IC50 [5]: > 14; IC50 [6]: 7.1 µM
COc1cc2c(cc1Nc1nc(Nc3ccsc3C(N)=O)c3cc[nH]c3n1)N(C(=O)CN(C)C)CCC2(C)C [GSK-2163632A],–,–,IC50 [3]: 3.2 µM; IC50 (Rhodopsin kinase GRK1 [4]): 0.13 µM
COc1cc(NC(=O)/C=C/CN(C)C)ccc1Nc1nc(Nc2ccccc2C(N)=O)c2cc[nH]c2n1,0.68,–,IC50 (Rhodopsin kinase GRK1 [7]): 0.76 µM
C=CC(=O)Nc1ccc(Nc2nc(Nc3ccccc3C(N)=O)c3cc[nH]c3n2)c(OC)c1,–,0.41,–
CC#CC(=O)NCc1ccc(Nc2nc(Nc3ccccc3C(=O)NC)c3cc[nH]c3n2)c(OC)c1,> 100,> 100,–
CCCN1CCC(Oc2cc(Nc3nc(Nc4cccc(F)c4C(N)=O)c4cc[nH]c4n3)c(OC)cc2Cl)CC1 [GSK-1713088A],–,–,IC50 [3]: 3.2 µM
